Rows were chosen to be rich in hits. Some 2.9% of all compounds tested hit in one or more screens of this group.
SIRT5 block: inhibitors of human sirtuin-5 desuccinylase. Purified SirT5, succinyl-peptide AMC, trypsin-coupled fluorescence. inhibition, % at 15 µM. 330,000 tested, 1.1% active. AID 652115; in the data active means inhibition above about 15%; inconclusive means no clear call, values can overlap the other calls
DENV2 CPE: protects cells from dengue virus 2 cytopathic effect. DENV2-infected cells, cytopathic effect rescue, plate reader. CPE inhibition, % at 9.99 µM. 350,000 tested, 1.7% active. AID 651640; in the data active means CPE inhibition above about 20%, passing the limit was not always enough; inconclusive means no clear call, values can overlap the other calls; tested in BHK-21 cells;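 further: 0% = median of neutral control wells and 100% = median of positive control wells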
E-selectin induc: induces E-selectin expression in human endothelial cells; activation, % at 7.58 µM; 260,000 tested, 0.37% active; HUVEC E-selectin immunofluorescence imaging; normalized: neutral wells 0, TNF-alpha wells 100;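 active means mean E-selectin-positive cell signal at least 10% of the positive control, reached in at least 60% of replicates, without over 20% cell loss; inconclusive means no rule given, readout overlaps actives, possibly toxicity-flagged; inactive means the rest, including those meeting only one limit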
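Test system: HUVEC | Signal: Immunofluorescence imaging | Read-out: Percent E-selectin-positive cells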
The depositor's hits bear a star.

C[C@@H]1CCCCO[C@H](CN(C)C(=O)NC2CCCCC2)[C@H](C)CN([C@H](C)CO)C(=O)c2cc(NC(=O)Nc3ccc(C(F)(F)F)cc3)ccc2O1 was read as SIRT5 block 2, DENV2 CPE 31* and E-selectin induc 1.
Screening CC(NC(=O)C12CC3CC(CC(C3)C1)C2)C(=O)N/N=C/C1=C(N2CCOCC2)C(=C\c2ccccc2)/CC1 (stereo not drawn) returned SIRT5 block -1, DENV2 CPE 133* and E-selectin induc 0.
Cc1ccc(S(=O)(=O)N2C[C@H]3[C@H]4C(=O)N(c5ccccc5)C(=O)[C@H]4C[C@H](OC(=O)NCc4ccccc4)[C@@]3(O)C2)cc1 was read as SIRT5 block 22*, DENV2 CPE 16 and E-selectin induc 0.
COc1ccc(CN(C)C[C@@H]2OCCCC[C@H](C)Oc3ccc(NS(=O)(=O)c4ccccc4)cc3C(=O)N([C@@H](C)CO)C[C@H]2C)cc1 was read as SIRT5 block -6, DENV2 CPE -7 and E-selectin induc 0.
For Cc1ccc(-c2nnn(CC(=O)N(C)C3CCCCC3)n2)o1 the results were SIRT5 block -4 and E-selectin induc 1.
`C[C@@H]1CCCCO[C@@H](CN(C)Cc2ccncc2)[C@@H](C)CN([C@H](C)CO)C(=O)c2cc(NS(=O)(=O)c3ccccc3)ccc2O1` gave SIRT5 block 4 and DENV2 CPE 7.
Screening O=c1[nH]c(CSc2ncnc3sccc23)nc2ccccc12 returned SIRT5 block -2 and DENV2 CPE -8.
Cc1ccc(S(=O)(=O)N2C/C=C\CN(S(=O)(=O)c3ccccc3Br)CC2)cc1 was read as SIRT5 block 0, DENV2 CPE 14 and E-selectin induc 0.
For CC(OC(=O)C1CCN(S(=O)(=O)c2ccc3c(c2)OCCO3)CC1)C(=O)N(C)c1ccccc1 (stereo not drawn) the results were SIRT5 block 0 and DENV2 CPE 1.
Screening CC12CCC(C(=O)NCCc3ccccc3)(OC1=O)C2(C)C (stereo not drawn) returned SIRT5 block 15* and DENV2 CPE -1.
`CCNC(=O)[C@H]1[C@H](CO)[C@H]2Cn3c(ccc(-c4ccc(OC)cc4)c3=O)[C@@H]1N2CC` gave SIRT5 block -37, DENV2 CPE 79* and E-selectin induc 2.
CC(=O)c1ccc(OC2(C)CCN(Cc3ccc4ccccc4c3)C2)cc1 (stereo not drawn) was read as SIRT5 block -2 and DENV2 CPE 117*.
For COc1ccccc1C#Cc1ccc([C@H]2[C@H](CO)N3CCCCN(C(=O)C4CCCC4)C[C@@H]23)cc1 the results were SIRT5 block 17* and DENV2 CPE 1.
Screening NC(=O)c1ccc[n+](CC(=O)c2ccc(Cl)c(Cl)c2)c1 returned SIRT5 block 2, DENV2 CPE -1 and E-selectin induc 0.
For CCN(CC)CCNC(=O)c1cc2ccccc2nc1Cl the results were SIRT5 block 1, DENV2 CPE 0 and E-selectin induc 3.
`C[C@H](CO)N1C[C@H](C)[C@@H](CN(C)Cc2ccncc2)Oc2ccc(NC(=O)CCN3CCOCC3)cc2C1=O` gave SIRT5 block 3, DENV2 CPE 0 and E-selectin induc 2.
COC(=O)/C(C#N)=C/c1c(N2CCCCCC2)nc2ccccn2c1=O was read as SIRT5 block -1, DENV2 CPE 1 and E-selectin induc 0.
Screening O=C(C[C@H]1CC[C@H](NC(=O)Cc2cccnc2)[C@H](CO)O1)Nc1ccccc1 returned SIRT5 block 0, DENV2 CPE 4 and E-selectin induc 0.
For O=C(Cc1ccccc1)NNC(=S)Nc1ccccc1 the results were SIRT5 block -3 and DENV2 CPE -12.
CC(C)(C)[S@](=O)N1Cc2cc(C(=O)N[C@@H]3CCN(Cc4ccccc4)C3)nc(-c3cccc(-c4cccnc4)c3)c2[C@@H]1CCO was read as SIRT5 block 0, DENV2 CPE -3 and E-selectin induc 0.
For O=C(CCn1cncn1)N1CCCC(N2CCN(c3cccc(C(F)(F)F)c3)CC2)C1 (stereo not drawn) the results were SIRT5 block -6, DENV2 CPE 10 and E-selectin induc 0.
Cc1cccc(NC(=S)NCCSc2ccc(Cl)cc2)c1 was read as SIRT5 block -4, DENV2 CPE 2 and E-selectin induc -1.
C=C(C)Cn1c(SCC(=O)N/N=C/c2ccccc2)nc2ccccc2c1=O was read as SIRT5 block -4 and DENV2 CPE 5.
`O=C(C[C@H]1CC[C@H]2[C@@H](COC[C@@H](O)CN2C(=O)c2ccncc2)O1)NCc1ccc(-c2ccccc2)cc1` gave SIRT5 block 1, DENV2 CPE 1 and E-selectin induc 2.
`COc1ccc(NC(=O)Nc2ccc3c(c2)C(=O)N([C@@H](C)CO)C[C@@H](C)[C@@H](CN(C)Cc2ccc4c(c2)OCO4)OCCCC[C@@H](C)O3)cc1` gave SIRT5 block 2, DENV2 CPE 34* and E-selectin induc 0.
For Cc1ccccc1NC(=O)C(C)OC(=O)c1ccccc1C(=O)N(C)c1ccccc1 (stereo not drawn) the results were SIRT5 block 0, DENV2 CPE -1 and E-selectin induc 0.

Bioassay records deposited in PubChem by Broad Institute.
